Data set [1] in a line: Safety index, ratio compound EC50 to olaparib EC50 for BRCA1 deficient human UWB1.289 cells. In kind it is ADME. To be noted: BRCA1-deficient UWB1.289 cells, read-out: Ratio EC50. An outline of the steps: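 UWB1.289 cells were grown in 1:1 MEGM (bullet kit) and RPMI 1640 with 10% FBS and 1% pen/strep, at 37 °C, 5% CO2 and 15% O2. Cells were seeded at 1,000 cells/well and dosed after 24 h at 100–0.016 µM for 4–7 days. Viability was read by CellTiter-Glo luminescence and normalised to the vehicle mean.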

In data set [2] the test system is MEF. Put plainly: Cytotoxicity against mouse PARP1 deficient MEF cells assessed as reduction in cell viability after 4 to 7 days by cell-titer glo assay. The class given is cell-based.
The nature of data set [3]: Cytotoxicity against human BRCA1-deficient UWB1.289 cells assessed as reduction in cell viability after 4 to 7 days by cell-titer glo assay. In kind it is cell-based.
The target of data set [4] is T1, Poly [ADP-ribose] polymerase tankyrase-2 (Homo sapiens, UniProt Q9H2K2).
T1 sequence (Q9H2K2 whole entry): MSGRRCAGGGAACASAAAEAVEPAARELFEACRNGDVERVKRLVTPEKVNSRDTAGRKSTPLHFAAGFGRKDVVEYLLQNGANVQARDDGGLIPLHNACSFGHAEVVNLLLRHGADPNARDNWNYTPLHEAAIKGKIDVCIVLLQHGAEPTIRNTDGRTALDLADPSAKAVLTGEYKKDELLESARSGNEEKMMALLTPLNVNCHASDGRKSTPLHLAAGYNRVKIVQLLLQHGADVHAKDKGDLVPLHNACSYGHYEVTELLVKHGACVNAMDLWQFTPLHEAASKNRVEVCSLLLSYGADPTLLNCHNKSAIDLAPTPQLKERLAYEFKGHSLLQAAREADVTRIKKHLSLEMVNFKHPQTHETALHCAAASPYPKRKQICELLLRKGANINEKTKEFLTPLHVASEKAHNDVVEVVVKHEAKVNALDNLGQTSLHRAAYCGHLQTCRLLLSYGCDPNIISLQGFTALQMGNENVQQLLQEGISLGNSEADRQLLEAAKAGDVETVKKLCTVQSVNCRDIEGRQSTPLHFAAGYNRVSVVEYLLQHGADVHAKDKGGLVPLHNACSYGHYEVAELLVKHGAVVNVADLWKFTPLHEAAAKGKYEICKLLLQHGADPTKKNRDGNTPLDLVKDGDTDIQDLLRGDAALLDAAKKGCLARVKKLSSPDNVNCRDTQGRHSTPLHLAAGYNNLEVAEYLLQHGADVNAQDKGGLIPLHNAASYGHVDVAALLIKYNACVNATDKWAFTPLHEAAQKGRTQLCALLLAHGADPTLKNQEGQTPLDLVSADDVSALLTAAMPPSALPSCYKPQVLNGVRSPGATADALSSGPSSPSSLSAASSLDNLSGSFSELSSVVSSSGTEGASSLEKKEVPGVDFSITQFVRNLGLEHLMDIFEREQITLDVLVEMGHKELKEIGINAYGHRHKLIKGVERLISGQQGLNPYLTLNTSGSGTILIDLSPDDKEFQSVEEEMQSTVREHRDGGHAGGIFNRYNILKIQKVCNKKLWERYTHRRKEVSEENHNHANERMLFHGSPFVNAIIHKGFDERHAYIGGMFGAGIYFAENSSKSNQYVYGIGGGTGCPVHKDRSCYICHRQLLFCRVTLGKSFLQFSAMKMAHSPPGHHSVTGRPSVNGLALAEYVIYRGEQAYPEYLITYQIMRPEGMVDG
As to the kind of experiment: Inhibition of human N-terminal GST-tagged TNKS2 (667 to 1166 residues) expressed in baculovirus infected sf9 cells using histone as substrate after 1 hr by streptavidin-horseradish peroxidase-based luminescence assay.

Data set [5] concerns the target T2, Poly [ADP-ribose] polymerase tankyrase-1 (Homo sapiens, UniProt O95271).
T2 sequence (O95271 whole entry): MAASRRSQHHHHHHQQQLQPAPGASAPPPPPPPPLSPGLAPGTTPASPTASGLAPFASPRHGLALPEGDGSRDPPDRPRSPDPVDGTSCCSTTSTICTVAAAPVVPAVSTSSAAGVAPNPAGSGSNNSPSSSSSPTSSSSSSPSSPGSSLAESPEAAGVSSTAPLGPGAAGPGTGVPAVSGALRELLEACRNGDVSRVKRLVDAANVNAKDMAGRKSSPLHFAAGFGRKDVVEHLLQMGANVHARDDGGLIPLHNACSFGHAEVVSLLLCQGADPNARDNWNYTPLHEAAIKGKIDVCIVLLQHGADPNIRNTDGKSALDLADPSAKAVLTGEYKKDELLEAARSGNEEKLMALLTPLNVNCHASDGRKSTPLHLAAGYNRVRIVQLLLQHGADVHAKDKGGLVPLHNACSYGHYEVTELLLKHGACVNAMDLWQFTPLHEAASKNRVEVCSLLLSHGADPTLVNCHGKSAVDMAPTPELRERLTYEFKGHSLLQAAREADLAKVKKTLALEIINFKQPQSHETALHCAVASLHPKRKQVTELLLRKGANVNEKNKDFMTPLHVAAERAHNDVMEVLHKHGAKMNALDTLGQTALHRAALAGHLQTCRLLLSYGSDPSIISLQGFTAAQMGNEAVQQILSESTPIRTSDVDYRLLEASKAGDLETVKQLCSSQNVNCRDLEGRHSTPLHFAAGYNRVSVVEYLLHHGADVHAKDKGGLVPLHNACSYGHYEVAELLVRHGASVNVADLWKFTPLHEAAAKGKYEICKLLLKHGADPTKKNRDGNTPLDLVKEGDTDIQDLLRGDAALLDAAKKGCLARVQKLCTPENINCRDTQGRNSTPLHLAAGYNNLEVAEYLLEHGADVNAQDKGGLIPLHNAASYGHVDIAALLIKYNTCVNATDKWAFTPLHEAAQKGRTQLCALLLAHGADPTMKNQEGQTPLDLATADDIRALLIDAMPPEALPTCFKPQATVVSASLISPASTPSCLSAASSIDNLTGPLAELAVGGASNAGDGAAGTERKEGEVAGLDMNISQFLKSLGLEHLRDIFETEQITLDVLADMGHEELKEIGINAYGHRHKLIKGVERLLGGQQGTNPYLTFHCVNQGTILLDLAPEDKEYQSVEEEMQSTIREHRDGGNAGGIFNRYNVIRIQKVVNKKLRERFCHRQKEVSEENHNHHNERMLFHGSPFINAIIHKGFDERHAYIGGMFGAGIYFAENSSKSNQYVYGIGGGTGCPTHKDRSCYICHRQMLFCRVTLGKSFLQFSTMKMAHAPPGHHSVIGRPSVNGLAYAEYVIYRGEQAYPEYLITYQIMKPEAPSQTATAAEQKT
Put plainly: Inhibition of human N-terminal GST-tagged TNKS1 (1001 to 1327 residues) expressed in baculovirus infected sf9 cells using histone as substrate after 1 hr by streptavidin-horseradish peroxidase-based luminescence assay.

Data set [6] deals with MEF. As to the kind of experiment: Cytotoxicity against mouse PARP2 deficient MEF cells expressing PARP1 assessed as reduction in cell viability after 4 to 7 days by cell-titer glo assay. The class given is cell-based.
Data set [7] deals with T3, Poly [ADP-ribose] polymerase tankyrase-2 (Homo sapiens) (UniProt Q9H2K2).
T3 sequence (whole entry): T1 sequence (Q9H2K2 whole entry)
Put plainly: Inhibition of human N-terminal GST-tagged TNKS2 (667 to 1166 residues) expressed in baculovirus infected sf9 cells at 10 uM using histone as substrate after 1 hr by streptavidin-horseradish peroxidase-based luminescence assay. A digest of the protocol:
(§1)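 Run by an outside contractor using PARP or TNKS kit protocols, in duplicate, at room temperature for 1 h in histone-coated wells. The Tris·HCl pH 8.0 reaction buffer held NAD+, biotinylated NAD+, activated DNA, enzyme and compound. Streptavidin-HRP was then added for 30 min at room temperature, followed by developer reagents and a luminescence read.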

Data set [8] can be described thus: Cytotoxicity against human BRCA1-restored UWB1.289 cells assessed as reduction in cell viability after 4 to 7 days by cell-titer glo assay. In kind it is cell-based.
For data set [9], the system named is MEF. As to the kind of experiment: Cytotoxicity against mouse wild type MEF cells assessed as reduction in cell viability after 4 to 7 days by cell-titer glo assay. In kind it is cell-based.
In data set [10] the test system is MEF. Put plainly: Cytotoxicity against mouse wild type MEF cells assessed as reduction in cell viability at 0.016 to 100 uM after 4 to 7 days by cell-titer glo assay. In kind it is cell-based. An outline of the steps:
(§2)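 Cells kept at 37 °C, 5% CO2, 15% O2 in RPMI 1640 with 10% FBS and 1% penicillin/streptomycin. Seeded at 1,000 cells/well and dosed 24 h later at 100–0.016 µM. Exposure lasted 4–7 days, then viability was read by CellTiter Glo luminescence. Signal was normalized to percent survival against the mean of vehicle controls. Three repeat experiments.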

The target in data set [11] is T4, Poly [ADP-ribose] polymerase 1 (Homo sapiens, UniProt P09874). Put plainly: Inhibition of PARP1 (unknown origin) at 10 uM. A digest of the protocol:
as §1

Data set [12] concerns MEF. As to the kind of experiment: Cytotoxicity against mouse PARP1 deficient MEF cells assessed as reduction in cell viability at 0.016 to 100 uM after 4 to 7 days by cell-titer glo assay. In kind it is cell-based. An outline of the steps:
as §2

The nature of data set [13]: Cytotoxicity against human OVCAR8 cells assessed as cell survival at 10 uM after 4 to 7 days by cell-titer glo assay. In kind it is cell-based, OVCAR-8. The settings on record: OVCAR8 cells, read-out: Activity.
Data set [14] addresses T4, Poly [ADP-ribose] polymerase 1. As to the kind of experiment: Binding affinity to PARP1 in human OVCAR8 cells assessed as reduction in [125I]-KX1 binding by gamma counting analysis. In kind it is cell-based.

Here are results for four molecules from ChEMBL document CHEMBL4138313 (J Med Chem, 2018).

Calls of active or inactive are those of the source. The rule behind the calls is not given here.

T4 sequence (P09874 whole entry): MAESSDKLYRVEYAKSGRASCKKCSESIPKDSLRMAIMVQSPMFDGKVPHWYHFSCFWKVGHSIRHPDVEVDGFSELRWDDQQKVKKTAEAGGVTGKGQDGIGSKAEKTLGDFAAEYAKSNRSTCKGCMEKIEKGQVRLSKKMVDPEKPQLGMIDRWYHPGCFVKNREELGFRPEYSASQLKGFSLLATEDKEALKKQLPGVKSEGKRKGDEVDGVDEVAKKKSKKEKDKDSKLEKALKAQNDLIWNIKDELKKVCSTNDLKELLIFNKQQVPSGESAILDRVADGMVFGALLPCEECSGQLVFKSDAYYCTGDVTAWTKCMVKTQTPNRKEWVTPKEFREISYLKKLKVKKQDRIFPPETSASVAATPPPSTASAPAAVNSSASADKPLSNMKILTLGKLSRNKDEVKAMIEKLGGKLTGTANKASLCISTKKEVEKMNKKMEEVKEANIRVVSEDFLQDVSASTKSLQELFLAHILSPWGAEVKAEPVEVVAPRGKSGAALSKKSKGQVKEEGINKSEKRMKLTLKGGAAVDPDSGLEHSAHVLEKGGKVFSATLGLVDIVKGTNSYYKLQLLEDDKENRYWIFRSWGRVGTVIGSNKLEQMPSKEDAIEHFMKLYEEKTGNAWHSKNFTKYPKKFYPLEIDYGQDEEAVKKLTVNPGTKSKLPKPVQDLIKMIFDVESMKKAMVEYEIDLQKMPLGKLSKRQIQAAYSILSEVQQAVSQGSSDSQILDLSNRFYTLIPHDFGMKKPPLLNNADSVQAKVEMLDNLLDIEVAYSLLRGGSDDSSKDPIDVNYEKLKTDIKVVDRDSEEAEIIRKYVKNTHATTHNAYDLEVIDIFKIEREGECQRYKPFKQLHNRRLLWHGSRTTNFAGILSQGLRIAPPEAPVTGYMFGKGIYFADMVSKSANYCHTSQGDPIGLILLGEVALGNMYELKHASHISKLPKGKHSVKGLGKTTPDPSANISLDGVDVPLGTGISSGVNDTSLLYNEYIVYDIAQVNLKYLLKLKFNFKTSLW

One may read the EC50 as the concentration giving half of the maximal effect. In general, IC50 refers to the midpoint of a concentration-inhibition curve. Consider `CC(C)(C)OC(=O)N1CCC2(CCN(C(=O)c3cc(Cc4n[nH]c(=O)c5ccccc45)ccc3F)C2)C1` (stereo unspecified), for which the selectivity ratio in data set [1] fell in the range of 20 to 40. Also, the EC50 was 46.4 µM with MEF [2]; 4.2 µM in [3]; 23.4 µM in the data set with MEF [6]; 7.4 µM in [8]; 17.2 µM in the data set on MEF [9]. Also, the IC50 worked out at 0.576 µM in data set [4] and 1 µM in data set [5]. Besides, in [7], the inhibition entry was “Active”.

Take `CC(C)(C)OC(=O)N1CCC2(CC1)CCN(C(=O)c1cc(Cc3n[nH]c(=O)c4ccccc34)ccc1F)CC2`: in data set [1], the selectivity ratio lay within 20 to 40. Further, the EC50 is 43.4 µM in the data set with MEF [2]; 2.7 µM in data set [3]; 19.2 µM with MEF [6]; 4 µM in data set [8]; 16.9 µM with MEF [9]. Further, the IC50 in data set [4] turned out to be 2.8 µM; in [5] it was 5.7 µM. In [7], the inhibition result is “Active”.

Regarding `O=C(c1cc(Cc2n[nH]c(=O)c3ccccc23)ccc1F)N1CC2(C1)CN(C(=O)C1CC1)C2`, the selectivity ratio in [1] was determined as 7. Also, the EC50 turned out to be 1.5 µM in data set [3], 59.8 µM in the data set with MEF [6] and 12.1 µM in data set [8]. Moreover, the Activity in the data set with MEF [10] and in the data set on MEF [12] was below 50% throughout. In addition, the inhibition result in data set [11] is “Active”. Moreover, the viability at 10 µM in data set [13] turned out to be 80%.

Consider `CC(C)(C)OC(=O)N1CCC2(CC1)CCN(C(=O)c1cc(Cc3n[nH]c(=O)c4ccccc34)ccc1F)C2`, for which the IC50 was determined as 1.1 µM in [14], 0.953 µM in data set [4] and 3 µM in [5]. Moreover, the selectivity ratio in data set [1] lay in the range of 20 to 40. The EC50 with MEF [2] stood at 45.9 µM; in [3], 8.4 µM; in the data set with MEF [6], 31.6 µM; in [8] it was 6.2 µM; in the data set with MEF [9], 9.4 µM. Moreover, the inhibition entry in data set [7] was “Active”.
